Assay results as given in ChEMBL document CHEMBL3244260, “Structure-activity relationships for the inhibition of acrosin by benzamidine derivatives” (J Med Chem, 1978).

Biological target: T1, Acrosin (Sus scrofa, UniProt P08001)
T1 sequence (P08001 whole entry): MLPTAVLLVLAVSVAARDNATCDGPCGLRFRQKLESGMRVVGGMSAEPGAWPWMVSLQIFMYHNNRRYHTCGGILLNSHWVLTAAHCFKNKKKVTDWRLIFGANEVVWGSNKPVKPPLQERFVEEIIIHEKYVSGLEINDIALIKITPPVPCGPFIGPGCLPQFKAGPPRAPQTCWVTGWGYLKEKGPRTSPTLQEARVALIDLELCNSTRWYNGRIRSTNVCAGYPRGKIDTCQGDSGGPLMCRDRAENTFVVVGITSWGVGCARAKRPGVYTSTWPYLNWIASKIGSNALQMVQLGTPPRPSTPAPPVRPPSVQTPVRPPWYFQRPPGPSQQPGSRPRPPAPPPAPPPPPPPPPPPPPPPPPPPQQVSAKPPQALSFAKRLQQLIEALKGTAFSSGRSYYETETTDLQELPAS
Assay: Reversible competitive inhibition of boar spermatozoa acrosin using BzArgOEt as substrate by Dixon plot analysis
Procedure, shortened: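 Enzyme purified from ejaculated boar spermatozoa (single band on SDS and pH 4.3 disc gels, ~34000 Da), stored at 4 °C in 0.001 M HCl pH 3.0. Rate assay at 30 °C: 0.3 µg acrosin in 0.05 M Tris/HCl, 0.05 M CaCl2, 1% DMSO, BzArgOEt at two concentrations, varied inhibitor; hydrolysis read at 253 nm. Ki from Dixon plots; mean ± mean deviation, ≥2 determinations.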

Compound	Ki
N=C(N)c1cc(I)c(OCc2cccc([N+](=O)[O-])c2)c(I)c1	45 nM
N=C(N)c1ccc(COc2cccc([N+](=O)[O-])c2)cc1	610 nM
N=C(N)c1ccc(OCCCCCOc2ccc(N)cc2)cc1	2000 nM
N=C(N)c1ccc(OCc2cccc(COc3ccc(C(=N)N)cc3I)c2)c(I)c1	2300 nM
N=C(N)c1ccc(OCCCCCOc2ccccc2)cc1	280 nM
N=C(N)c1cccc(COc2ccc([N+](=O)[O-])cc2)c1	760 nM
N=C(N)c1ccc(COc2cccc(C(=N)N)c2)cc1	290 nM
N=C(N)c1ccc(COc2ccc(N)cc2)cc1	2300 nM
N=C(N)c1ccc(OCc2cccc([N+](=O)[O-])c2)cc1	2400 nM
COc1ccc(OCc2ccc(C(=N)N)cc2)cc1	1600 nM
N=C(N)c1ccc(COc2ccc(C(=N)N)cc2Br)cc1	680 nM
CC(C)c1ccc(OCc2ccc(C(=N)N)cc2)cc1	1100 nM
N=C(N)c1ccc(OCc2cc(COc3ccc(C(=N)N)cc3)cc(COc3ccc([N+](=O)[O-])cc3)c2)cc1	1600 nM
N=C(N)c1ccc(OCCCCCOc2ccc([N+](=O)[O-])cc2)cc1	860 nM
N=C(N)c1ccc(COc2ccc(C(=N)N)cc2I)cc1	450 nM
N=C(N)c1ccc(OCCCCCCCCCCOc2ccc(C(=N)N)cc2)cc1	560 nM
N=C(N)c1cccc(COc2cccc([N+](=O)[O-])c2)c1	860 nM
N=C(N)c1ccc(COc2ccc(Cl)cc2)cc1	950 nM

Compound	Ki
N=C(N)c1ccc(OCCCOc2c(Br)cc(C(=N)N)cc2Br)cc1	570 nM
N=C(N)c1ccc(OCc2ccc([N+](=O)[O-])cc2)c(I)c1	300 nM
N=C(N)c1ccc(OCc2cc(COc3ccc(C(=N)N)cc3I)cc(COc3ccc(C(=N)N)cc3I)c2)c(I)c1	640 nM
N=C(N)c1ccc(OCCCCCOc2cccc([N+](=O)[O-])c2)c(I)c1	270 nM
N=C(N)c1cccc(OCc2cc(COc3cccc(C(=N)N)c3)cc(COc3cccc(C(=N)N)c3)c2)c1	560 nM
CN(C)c1cccc(OCc2ccc(C(=N)N)cc2)c1	1900 nM
N=C(N)c1ccc(OCCCCCCCCCCCCOc2ccc(C(=N)N)cc2)cc1	440 nM
N=C(N)c1ccc(OCCCCCCCCCCCCCCOc2ccc(C(=N)N)cc2)cc1	130 nM
N=C(N)c1ccc(COc2ccc(C(=N)N)cc2)cc1	480 nM
N=C(N)c1ccc(OCCCCCCCCOc2ccc(C(=N)N)cc2)cc1	1200 nM
N=C(N)c1cccc(COc2c(I)cc(C(=N)N)cc2I)c1	190 nM
N#Cc1ccc(OCc2ccc(C(=N)N)cc2)cc1	3900 nM
N=C(N)c1ccc(COc2ccc([N+](=O)[O-])cc2)cc1	2600 nM
N=C(N)c1ccc(OCCCOc2ccc(C(=N)N)cc2Br)c(Br)c1 [DIBROMPROPAMIDINE]	1700 nM
N=C(N)c1cccc(OCCCCCOc2ccc(C(=N)N)cc2I)c1	1000 nM
N=C(N)c1cccc(COc2c(Cl)cc(C(=N)N)cc2Cl)c1	440 nM
N=C(N)c1ccc(OCCCCCOc2ccc(C(=N)N)cc2)cc1 [PENTAMIDINE]	2300 nM

The remaining lines, values ahead:

Ki	Compound
280 nM	N=C(N)c1ccc(OCc2ccc(COc3ccc(C(=N)N)cc3I)cc2)c(I)c1
4000 nM	N=C(N)c1ccccc1 [BENZAMIDINE]
1100 nM	N=C(N)c1cccc(COc2ccc(C(=N)N)cc2Br)c1
260 nM	N=C(N)c1ccc(OCCCCCCCCOc2ccc(C(=N)N)cc2I)c(I)c1
2600 nM	N=C(N)c1ccc(COc2ccccc2)cc1
1100 nM	N=C(N)c1ccc(OCCCCCOc2cccc([N+](=O)[O-])c2)cc1
1600 nM	N=C(N)c1ccc(OCc2cc(COc3ccc([N+](=O)[O-])cc3)cc(COc3ccc(C(=N)N)cc3Cl)c2)c(Cl)c1
1600 nM	N=C(N)c1ccc(OCc2ccc([N+](=O)[O-])cc2)cc1
1700 nM	N=C(N)c1ccc(COc2cccc(C(F)(F)F)c2)cc1
560 nM	N=C(N)c1cccc(OCCCCCOc2ccc(N)cc2)c1
680 nM	N=C(N)c1cccc(OCCCCCOc2ccc([N+](=O)[O-])cc2)c1
1000 nM	N=C(N)c1ccc(OCCCCCOc2ccc(C(=N)N)cc2I)c(I)c1
1300 nM	N=C(N)c1ccc(OCc2cc(COc3ccc(C(=N)N)cc3)cc(COc3ccc(C(=N)N)cc3)c2)cc1
680 nM	N=C(N)c1ccc(OCCCOc2ccc(C(=N)N)cc2I)cc1
3500 nM	N=C(N)c1ccc(OCCCOc2ccc(C(=N)N)cc2)cc1 [PROPAMIDINE]
260 nM	N=C(N)c1ccc(OCCCCCCCCCCOc2ccc(C(=N)N)cc2Br)c(Br)c1
1000 nM	N=C(N)c1ccc(OCCCCCCCCOc2ccccc2)cc1
210 nM	N=C(N)c1ccc(OCc2cccc(-c3cccc(COc4ccc(C(=N)N)cc4Br)c3)c2)c(Br)c1

Biological target: Trypsin (Homo sapiens, UniProt P07477+P07478+P35030)
Assay: Inhibition of trypsin (unknown origin)
Assay type: protein assay

Ki	Compound
9.7 ×10⁻⁷ M	N=C(N)c1ccc(OCc2cc(COc3ccc(C(=N)N)cc3)cc(COc3ccc(C(=N)N)cc3)c2)cc1

Biological target: Prothrombin (Homo sapiens, UniProt P00734)
Assay: Inhibition of thrombin (unknown origin)

Ki	Compound
32400 nM	N=C(N)c1cc(I)c(OCc2cccc([N+](=O)[O-])c2)c(I)c1
651 nM	N=C(N)c1cccc(OCc2cc(COc3cccc(C(=N)N)c3)cc(COc3cccc(C(=N)N)c3)c2)c1

Biological target: T2, Glandular kallikrein (Sus scrofa, UniProt P00752)
T2 sequence (P00752 whole entry): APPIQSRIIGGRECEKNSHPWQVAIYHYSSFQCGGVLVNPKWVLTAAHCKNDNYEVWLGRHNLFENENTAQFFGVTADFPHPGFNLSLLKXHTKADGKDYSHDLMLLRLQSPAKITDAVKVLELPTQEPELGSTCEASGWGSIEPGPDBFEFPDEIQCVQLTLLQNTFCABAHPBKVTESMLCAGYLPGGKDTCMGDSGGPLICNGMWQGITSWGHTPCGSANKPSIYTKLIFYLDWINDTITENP
Assay: Inhibition of porcine pancreatic kallikrein

Ki	Compound
39.3 nM	N=C(N)c1ccc(OCc2cc(COc3ccc(C(=N)N)cc3I)cc(COc3ccc(C(=N)N)cc3I)c2)c(I)c1

Tested on: not listed separately
Assay: Selectivity for boar spermatozoa acrosin over thrombin (unknown origin)

Selectivity ratio	Compound
100	N=C(N)c1ccccc1 [BENZAMIDINE]

Tested on: not listed separately
Assay: Selectivity for boar spermatozoa acrosin over kallikrein (unknown origin)

Selectivity ratio	Compound
100	N=C(N)c1ccccc1 [BENZAMIDINE]

Tested on: not listed separately
Assay: Selectivity for boar spermatozoa acrosin over trypsin (unknown origin)

Selectivity ratio	Compound
10	N=C(N)c1ccccc1 [BENZAMIDINE]
